Laboratory results taken from ChEMBL document CHEMBL5030540 (J Med Chem, 2021).
Calls of active or inactive are those of the source.

Legend:
Mu-type opioid receptor [1] = molecular target: T1, Mu-type opioid receptor (Homo sapiens, UniProt P35372); test: Agonist activity at human MOR expressed in HEK-293T cells assessed as inhibition of forskolin-stimulated cAMP accumulation incubated for 30 mins by Glo-sensor cAMP assay relative to DAMGO; assay type: functional, cell-based; conditions: HEK293T
T1 sequence (P35372 whole entry): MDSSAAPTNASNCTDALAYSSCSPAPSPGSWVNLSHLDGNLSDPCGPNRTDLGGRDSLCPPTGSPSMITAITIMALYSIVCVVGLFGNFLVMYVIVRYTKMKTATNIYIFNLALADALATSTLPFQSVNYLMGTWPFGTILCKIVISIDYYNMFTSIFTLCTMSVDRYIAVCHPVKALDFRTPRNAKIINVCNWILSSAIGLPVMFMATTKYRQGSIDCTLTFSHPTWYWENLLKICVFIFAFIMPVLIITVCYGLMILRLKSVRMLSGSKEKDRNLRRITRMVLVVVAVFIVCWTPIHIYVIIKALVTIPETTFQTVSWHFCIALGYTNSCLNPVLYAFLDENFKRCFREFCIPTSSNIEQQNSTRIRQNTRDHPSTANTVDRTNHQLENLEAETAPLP
Outline: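 HEK293T cells transiently co-transfected with human MOR and a luciferase-based cAMP biosensor. Gαi-mediated cAMP inhibition read by luminescence. […] EC50 given as pEC50 ± SEM, triplicate runs.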

Mu-type opioid receptor [2] = molecular target: T1, Mu-type opioid receptor; test: Agonist activity at human MOR receptor expressed in HTLA cells co-expressing TEV-fused-beta-arrestin2 assessed as induction of beta-arrestin2 recruitment by Tango assay relative to DAMGO; assay type: functional, cell-based
Outline: (§1)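 HTLA cells expressing TEV-fused β-arrestin2 transiently transfected with a human MOR Tango construct. β-arrestin2 recruitment measured. […] Mean pEC50 ± SEM and Emax% ± SEM from triplicate runs.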

Mu-type opioid receptor [3] = molecular target: T1, Mu-type opioid receptor; test: Agonist activity at human MOR expressed in HEK293T cells assessed as inhibition of forskolin-stimulated cAMP accumulation incubated for 30 mins by Glo-sensor cAMP assay; assay type: functional, cell-based
Outline: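 HEK293T cells transiently co-transfected with human MOR and a luciferase-based cAMP biosensor. Gαi-mediated cAMP inhibition read by luminescence. EC50 given as pEC50 ± SEM, triplicate runs.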

[4] = molecular target: Voltage-dependent L-type calcium channel subunit alpha-1C (Rattus norvegicus, UniProt P22002); test: Displacement of [3H]Diltiazem from Cav1.2 in rat brain at 10 uM incubated for 120 mins by radiometric scintillation counting analysis; assay type: tissue-based; conditions: 2 h
Chain of Voltage-dependent L-type calcium channel subunit alpha-1C (P22002 whole entry): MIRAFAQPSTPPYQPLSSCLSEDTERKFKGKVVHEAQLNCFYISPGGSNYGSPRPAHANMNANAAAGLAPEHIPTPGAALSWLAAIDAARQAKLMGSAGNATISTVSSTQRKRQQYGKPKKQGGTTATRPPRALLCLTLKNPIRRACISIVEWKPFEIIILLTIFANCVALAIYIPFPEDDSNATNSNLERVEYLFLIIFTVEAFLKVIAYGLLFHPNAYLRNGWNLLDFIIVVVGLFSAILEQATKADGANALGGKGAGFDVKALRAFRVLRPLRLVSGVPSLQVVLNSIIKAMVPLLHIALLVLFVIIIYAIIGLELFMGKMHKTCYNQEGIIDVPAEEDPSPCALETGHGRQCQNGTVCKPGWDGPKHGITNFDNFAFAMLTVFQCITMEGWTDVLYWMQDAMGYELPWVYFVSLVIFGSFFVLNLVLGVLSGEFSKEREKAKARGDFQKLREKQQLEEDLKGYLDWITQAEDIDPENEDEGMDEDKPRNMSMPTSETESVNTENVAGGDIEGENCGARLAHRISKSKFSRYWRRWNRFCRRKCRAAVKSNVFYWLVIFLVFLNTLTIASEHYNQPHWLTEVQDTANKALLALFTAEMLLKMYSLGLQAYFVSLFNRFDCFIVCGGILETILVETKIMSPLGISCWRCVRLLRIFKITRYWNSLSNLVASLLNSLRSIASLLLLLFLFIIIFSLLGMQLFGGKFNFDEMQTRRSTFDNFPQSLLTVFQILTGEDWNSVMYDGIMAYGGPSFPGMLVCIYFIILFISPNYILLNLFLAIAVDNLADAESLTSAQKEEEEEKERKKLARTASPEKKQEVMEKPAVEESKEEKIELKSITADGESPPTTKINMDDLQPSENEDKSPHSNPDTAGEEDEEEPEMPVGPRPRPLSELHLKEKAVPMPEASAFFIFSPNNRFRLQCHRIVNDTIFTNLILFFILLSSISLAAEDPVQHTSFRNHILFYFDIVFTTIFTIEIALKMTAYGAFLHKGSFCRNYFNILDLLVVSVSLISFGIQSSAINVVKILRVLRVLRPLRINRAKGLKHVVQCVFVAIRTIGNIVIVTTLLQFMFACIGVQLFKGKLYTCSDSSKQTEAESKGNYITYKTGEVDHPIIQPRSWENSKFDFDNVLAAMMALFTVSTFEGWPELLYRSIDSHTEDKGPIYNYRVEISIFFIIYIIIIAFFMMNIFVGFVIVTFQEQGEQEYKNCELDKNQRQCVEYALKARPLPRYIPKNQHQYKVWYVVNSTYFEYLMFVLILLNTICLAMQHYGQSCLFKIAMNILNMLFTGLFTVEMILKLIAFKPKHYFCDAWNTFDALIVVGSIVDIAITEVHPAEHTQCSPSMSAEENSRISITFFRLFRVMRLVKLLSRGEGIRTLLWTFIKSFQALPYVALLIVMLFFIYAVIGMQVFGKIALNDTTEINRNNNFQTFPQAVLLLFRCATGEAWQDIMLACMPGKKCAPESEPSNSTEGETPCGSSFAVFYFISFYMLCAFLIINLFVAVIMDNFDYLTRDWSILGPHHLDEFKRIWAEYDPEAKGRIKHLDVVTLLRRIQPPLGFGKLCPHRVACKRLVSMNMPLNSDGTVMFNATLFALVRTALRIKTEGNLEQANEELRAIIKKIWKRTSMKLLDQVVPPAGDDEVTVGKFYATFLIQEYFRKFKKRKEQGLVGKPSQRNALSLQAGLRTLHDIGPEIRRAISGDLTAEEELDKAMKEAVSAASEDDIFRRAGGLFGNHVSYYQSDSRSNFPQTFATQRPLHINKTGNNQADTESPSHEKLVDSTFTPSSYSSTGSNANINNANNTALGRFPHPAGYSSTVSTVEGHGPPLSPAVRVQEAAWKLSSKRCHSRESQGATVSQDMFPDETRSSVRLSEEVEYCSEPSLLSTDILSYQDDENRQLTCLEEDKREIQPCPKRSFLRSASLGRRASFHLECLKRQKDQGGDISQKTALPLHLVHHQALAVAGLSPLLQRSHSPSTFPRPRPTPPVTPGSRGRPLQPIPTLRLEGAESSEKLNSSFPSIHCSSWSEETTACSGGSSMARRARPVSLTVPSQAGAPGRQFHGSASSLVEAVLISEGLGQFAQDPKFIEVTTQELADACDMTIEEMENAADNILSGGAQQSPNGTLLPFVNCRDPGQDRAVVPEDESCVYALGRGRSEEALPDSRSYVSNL

Mu-type opioid receptor [5] = molecular target: T1, Mu-type opioid receptor; test: Agonist activity at human MOR expressed in CHO-K1 cells co-expressing beta-arrestin2 assessed as beta-arrestin2 EFC recruitment measured after 90 mins by PathHunter assay; assay type: functional, cell-based
Outline: (§2)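 CHO-K1 cells stably expressing human μOR grown to confluency and seeded overnight at 37 °C, 5% CO2. 5× dilution series of compound in Opti-MEM added for 90 min at 37 °C. Detection reagent then added for 60 min at room temperature in the dark, and chemiluminescence read.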

Mu-type opioid receptor [6] = molecular target: T1, Mu-type opioid receptor; test: Agonist activity at human MOR receptor expressed in HTLA cells co-expressing TEV-fused-beta-arrestin2 assessed as induction of beta-arrestin2 recruitment by Tango assay; assay type: functional, cell-based; outline: as §1
Mu-type opioid receptor [7] = molecular target: T1, Mu-type opioid receptor; test: Agonist activity at human MOR expressed in CHO-K1 cells co-expressing beta-arrestin2 assessed as beta-arrestin2 EFC recruitment measured after 90 mins by PathHunter assay relative to control; assay type: functional, cell-based; outline: as §2
Mu-type opioid receptor [8] = molecular target: T1, Mu-type opioid receptor; test: Partial agonist activity at human MOR expressed in HEK293T cells co-expressing Galpha-RLuc8:Gbeta:Ggamma-GFP2 assessed as Galpha-i/o activation measured after TRUPATH assay; assay type: functional, cell-based; conditions: filed as partial agonist
[9] = molecular target: GABA-A receptor; anion channel (Rattus norvegicus) (UniProt O09028+P15431+P18506+P18508+P19969+P20236+P23574+P23576+P28471+P28473+P30191+P62813+P63079+P63138+Q91ZM7+Q9ES14); test: Partial agonist activity at GABAA receptor in rat brain slice assessed as induction of receptor-mediated inhibitory postsynaptic current at 10 uM by Whole cell electrophysiology; assay type: tissue-based; conditions: filed as partial agonist
Outline: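 Horizontal VTA slices (200 μm) from male Sprague–Dawley rats. Whole-cell voltage clamp at −70 mV, 33 °C, KCl internal. GABAA IPSCs isolated with 10 μM DNQX and evoked by paired pulses every 10 s. Drug (10 μM) bath applied. Mean IPSC amplitude at minutes 4–7 of drug compared with the 4 min baseline.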

Mu-type opioid receptor [10] = molecular target: T1, Mu-type opioid receptor; test: Partial agonist activity at human MOR expressed in HEK293T cells co-expressing Galpha-RLuc8:Gbeta:Ggamma-GFP2 assessed as maximal Gi-1 activation measured after 15 mins by BRET assay relative to control; assay type: functional, cell-based; conditions: filed as partial agonist
[11] = molecular target: Mu-type opioid receptor (Mus musculus) (UniProt P42866); test: Partial agonist activity at mouse MOR expressed in HEK293T cells assessed as Nb33 recruitment by BRET assay relative to control; assay type: functional, cell-based
Chain of Mu-type opioid receptor (Mus musculus) (P42866 whole entry): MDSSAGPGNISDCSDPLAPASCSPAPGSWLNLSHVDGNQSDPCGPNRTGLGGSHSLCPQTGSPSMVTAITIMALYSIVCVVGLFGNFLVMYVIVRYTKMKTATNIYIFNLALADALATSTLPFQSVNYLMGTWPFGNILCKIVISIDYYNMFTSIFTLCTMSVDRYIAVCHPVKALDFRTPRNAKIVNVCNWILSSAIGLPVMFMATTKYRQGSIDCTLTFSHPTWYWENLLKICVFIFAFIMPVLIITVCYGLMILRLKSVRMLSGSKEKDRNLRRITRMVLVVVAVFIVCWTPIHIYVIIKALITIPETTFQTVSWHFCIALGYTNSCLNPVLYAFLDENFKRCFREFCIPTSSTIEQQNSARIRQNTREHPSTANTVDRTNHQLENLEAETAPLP
Outline: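 HEK293T cells transfected with murine MOR-NanoLuc (1 μg) and Nb33-Venus (4 μg) using PEI and used 48 h later. Cells in PBS given coelenterazine H (5 μM), ligand added at 5 min, BRET read 10 min later. Three-parameter fit; ≥3 independent trials in triplicate.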

[12] = Toxicity in C57BL/6 mouse model assessed as conditioned place aversion at 15 mg/kg, sc; assay type: organism-based; conditions: in vivo
Outline: (§3)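 Counterbalanced two-compartment place conditioning in C57BL/6J mice. […] Time on drug-paired side over a 20 min test compared with preconditioning by Welch-corrected t test.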

[13] = Toxicity in C57BL/6 mouse model assessed as hyperlocomotion at 15 times of ED50 for antinociceptive effect; conditions: in vivo
Outline: (§4)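 Mice habituated 60 min in sealed CLAMS cages, dosed sc, and confined 5 min later. Respiration rate measured by pressure transducer and ambulation by infrared beam breaks, every 20 min. […] Expressed as % vehicle. Two-way ANOVA with Dunnett's test.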

Mus musculus [14] = test: Antinociceptive activity in sc dosed C57BL/6 MOR knock out mouse model assessed as increase in tail withdrawal latency measured at 20 mins by radiant heat withdrawal assay; assay type: functional, organism-based
[15] = Toxicity in C57BL/6 mouse model assessed as charcoal distance travel at 15 mg/kg, sc measured after 3 hrs by gastrointestinal transit assay (reference value: 29.5 +/- 1 cm); assay type: organism-based; conditions: in vivo
Mus musculus [16] = test: Antinociceptive activity in sc dosed C57BL/6 mouse model assessed as increase in tail withdrawal latency measured at 20 mins by […] withdrawal assay; assay type: functional; conditions: C57BL/6, sc
Outline: (§5)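 C57BL/6J mice given compound sc or po. 55 °C warm-water tail withdrawal with baseline latency taken first, then measured every 10 min, 15 s cutoff. % antinociception = 100 × (test − baseline)/(15 − baseline). sc doses 1, 3, 10 mg/kg (n = 8). po dose 10 mg/kg (n = 13). ED50 with 95% CI.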

Mus musculus [17] = test: Antinociceptive activity in C57BL/6 mouse model assessed as measuring increase in tail withdrawal latency at 10 mg/kg, po at 55 degC measured at 30 mins peak time point by […] withdrawal assay; assay type: functional; conditions: 0.5 h; outline: as §5
[18] = Toxicity in C57BL/6 mouse model assessed as conditioned place preference at 10 mg/kg, IP; assay type: organism-based; conditions: in vivo; outline: as §3
Mus musculus [19] = test: Antinociceptive activity in C57BL/6 mouse model assessed as measuring increase in tail withdrawal latency at 10 mg/kg, sc at 55 degC measured at 20 mins peak time point by […] withdrawal assay; assay type: functional; outline: as §5
[20] = Toxicity in C57BL/6 mouse model assessed as conditioned place preference at 15 mg/kg, sc; assay type: organism-based; conditions: in vivo; outline: as §3
[21] = Toxicity in C57BL/6 mouse model assessed as respiratory depression at 15 times of ED50 for antinociceptive effect; conditions: in vivo; outline: as §4
Mu-type opioid receptor [22] = molecular target: T1, Mu-type opioid receptor; test: Displacement of [3H]-DAMGO from mu opioid receptor (unknown origin) expressed in CHO cells at 10 uM; assay type: cell-based
[23] = HTLA230, filed as partial agonist

CC[C@@H]1CN2CC[C@@]3(O)C(=Nc4ccc(C)c(OC)c43)[C@@H]2C[C@@H]1/C(=C\OC)C(=O)OC
Emax (Mu-type opioid receptor [1]; filed as agonist): 9.58% | Emax (Mu-type opioid receptor [2]; HTLA230): < 20% | EC50 (Mu-type opioid receptor [3]): 30.3 nM

CC[C@@H]1CN2CCc3c([nH]c4c(-c5ccoc5)ccc(OC)c34)[C@@H]2C[C@@H]1/C(=C\OC)C(=O)OC
Emax (Mu-type opioid receptor [1]; filed as agonist): 78.2% | Emax (Mu-type opioid receptor [2]; HTLA230): < 20% | EC50 (Mu-type opioid receptor [3]): 186 nM

CC[C@@H]1CN2CCc3c([nH]c4cccc(OC)c34)[C@@H]2C[C@@H]1/C(=C\OC)C(=O)OC
Emax (Mu-type opioid receptor [1]; filed as agonist): 84.7% | Emax (Mu-type opioid receptor [2]; HTLA230): < 20%

CC[C@@H]1CN2CC[C@@]3(O)C(=Nc4c(-c5ccoc5)ccc(OC)c43)[C@@H]2C[C@@H]1/C(=C\OC)C(=O)OC
Emax (Mu-type opioid receptor [1]; filed as agonist): 61.8% | Emax (Mu-type opioid receptor [2]; HTLA230): < 20% | EC50 (Mu-type opioid receptor [3]): 1560 nM

CC[C@@H]1CN2CCc3c([nH]c4c(-c5ccccc5)ccc(OC)c34)[C@@H]2C[C@@H]1/C(=C\OC)C(=O)OC
Emax (Mu-type opioid receptor [1]; filed as agonist): 50.4% | Emax (Mu-type opioid receptor [2]; HTLA230): < 20% | EC50 (Mu-type opioid receptor [3]): 1110 nM

CC[C@@H]1CN2CC[C@@]3(O)C(=Nc4cccc(-c5ccccc5)c43)[C@@H]2C[C@@H]1/C(=C\OC)C(=O)OC
Activity [4]: Active | Emax (Mu-type opioid receptor [5]): 31% | EC50 (Mu-type opioid receptor [6]): 19200 nM | Emax (Mu-type opioid receptor [7]): < 20% | Activity (Mu-type opioid receptor [8]): Active | Activity [9]: Active | Emax (Mu-type opioid receptor [1]; filed as partial agonist): 108% | Emax (Mu-type opioid receptor [10]): 60% | Emax (Mu-type opioid receptor [2]; [23]): 283% | Emax [11]: 20% | EC50 (Mu-type opioid receptor [3]): 36.2 nM

CC[C@@H]1CN2CCc3c([nH]c4cccc(-c5ccccc5)c34)[C@@H]2C[C@@H]1/C(=C\OC)C(=O)OC
Emax (Mu-type opioid receptor [1]; filed as agonist): 46.1% | Emax (Mu-type opioid receptor [2]; HTLA230): < 20% | EC50 (Mu-type opioid receptor [3]): 83.2 nM

CC[C@@H]1CN2CC[C@@]3(O)C(=Nc4cccc(-c5ccoc5)c43)[C@@H]2C[C@@H]1/C(=C\OC)C(=O)OC
Activity [12]: Non-Toxic | Activity [4]: Active | Activity [13]: Non-Toxic | Emax (Mu-type opioid receptor [5]): 31% | Activity (Mus musculus [14]): Active | Activity [15]: 30.8 cm | ED50 (Mus musculus [16]): 3.05 mg/kg | MPE (Mus musculus [17]): 87% | Activity [18]: Toxic | MPE (Mus musculus [19]): 100% | Activity [20]: Non-Toxic | EC50 (Mu-type opioid receptor [6]): 11000 nM | Activity [21]: Non-Toxic | Emax (Mu-type opioid receptor [7]): < 20% | Activity (Mu-type opioid receptor [8]): Active | Activity [9]: Active | Ki (Mu-type opioid receptor [22]): 6 nM | Emax (Mu-type opioid receptor [1]; filed as partial agonist): 106% | Emax (Mu-type opioid receptor [10]): 60% | Emax (Mu-type opioid receptor [2]; [23]): 45% | Emax [11]: 20% | EC50 (Mu-type opioid receptor [3]): 7.25 nM

CC[C@@H]1CN2CCc3c([nH]c4cccc(C)c34)[C@@H]2C[C@@H]1/C(=C\OC)C(=O)OC
Emax (Mu-type opioid receptor [1]; filed as agonist): 97.1% | Emax (Mu-type opioid receptor [2]; HTLA230): < 20% | EC50 (Mu-type opioid receptor [3]): 82.9 nM

CC[C@@H]1CN2CCc3c([nH]c4ccc(C)c(OC)c34)[C@@H]2C[C@@H]1/C(=C\OC)C(=O)OC
Emax (Mu-type opioid receptor [1]; filed as agonist): 96.5% | Emax (Mu-type opioid receptor [2]; HTLA230): < 20% | EC50 (Mu-type opioid receptor [3]): 370 nM
